Experimental findings from the M2OR odorant receptor database are described below.

Changes are numbered by the printed parent chain.

Holding throughout (settings): stereoisomer not certain
In one assay the target is T1, OR8U1 (Homo sapiens) (UniProt Q8NH10).
T1 sequence (whole entry): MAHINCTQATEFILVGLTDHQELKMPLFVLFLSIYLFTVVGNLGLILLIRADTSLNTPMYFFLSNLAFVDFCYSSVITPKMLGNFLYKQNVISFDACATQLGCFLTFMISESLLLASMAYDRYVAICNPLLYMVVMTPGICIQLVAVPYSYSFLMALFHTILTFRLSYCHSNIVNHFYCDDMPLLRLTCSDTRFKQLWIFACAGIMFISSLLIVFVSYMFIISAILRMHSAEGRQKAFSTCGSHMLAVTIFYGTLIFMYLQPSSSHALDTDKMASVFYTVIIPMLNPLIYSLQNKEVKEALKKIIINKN
The gist of the method:
(§1)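 Each entry records the cell line, G-protein, co-transfected protein and tags used. Methods varied with the source, often transient luciferase assays in mammalian cell lines. A receptor–molecule pair is called responsive (active) if the original authors judged its signal statistically different from baseline and non-responsive (inactive) otherwise.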

The target of another assay is T2, OR8U3 (Homo sapiens) (UniProt Q8NH85).
T2 sequence (whole entry): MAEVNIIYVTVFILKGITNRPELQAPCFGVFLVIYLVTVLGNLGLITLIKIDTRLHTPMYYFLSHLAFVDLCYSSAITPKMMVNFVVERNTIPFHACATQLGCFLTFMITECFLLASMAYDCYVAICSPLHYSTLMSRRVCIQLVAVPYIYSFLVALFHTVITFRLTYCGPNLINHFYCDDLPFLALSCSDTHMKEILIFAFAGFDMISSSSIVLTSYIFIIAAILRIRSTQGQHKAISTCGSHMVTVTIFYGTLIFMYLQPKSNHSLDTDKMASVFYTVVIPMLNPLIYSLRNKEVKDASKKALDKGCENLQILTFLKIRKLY
The gist of the method:
as §1

The target in the next assay is T3, OR8U8 (Homo sapiens) (UniProt P0C7N1).
T3 sequence (whole entry): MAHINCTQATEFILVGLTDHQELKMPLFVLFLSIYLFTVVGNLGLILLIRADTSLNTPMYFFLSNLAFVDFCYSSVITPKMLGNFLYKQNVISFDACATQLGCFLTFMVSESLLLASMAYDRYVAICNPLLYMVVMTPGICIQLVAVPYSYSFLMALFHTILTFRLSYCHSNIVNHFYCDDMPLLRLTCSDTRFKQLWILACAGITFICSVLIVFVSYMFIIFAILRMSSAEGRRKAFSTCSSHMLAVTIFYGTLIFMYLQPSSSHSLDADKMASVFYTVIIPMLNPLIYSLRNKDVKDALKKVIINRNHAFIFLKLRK
Summed up: as §1

For the next assay, the target named is T4, OR8U9 (Homo sapiens) (UniProt P0C7N5).
T4 sequence (whole entry): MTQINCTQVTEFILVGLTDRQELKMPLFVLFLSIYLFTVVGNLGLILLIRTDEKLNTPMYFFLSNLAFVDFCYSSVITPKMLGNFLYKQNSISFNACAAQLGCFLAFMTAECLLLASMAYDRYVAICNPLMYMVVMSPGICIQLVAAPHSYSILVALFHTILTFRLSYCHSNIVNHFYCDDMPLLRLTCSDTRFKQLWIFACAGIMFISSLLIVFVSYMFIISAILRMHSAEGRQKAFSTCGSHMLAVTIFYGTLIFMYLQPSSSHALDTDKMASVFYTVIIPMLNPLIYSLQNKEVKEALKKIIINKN
Summed up: as §1

The next assay addresses T5, OR9A2 (Homo sapiens) (UniProt Q8NGT5).
T5 sequence (whole entry): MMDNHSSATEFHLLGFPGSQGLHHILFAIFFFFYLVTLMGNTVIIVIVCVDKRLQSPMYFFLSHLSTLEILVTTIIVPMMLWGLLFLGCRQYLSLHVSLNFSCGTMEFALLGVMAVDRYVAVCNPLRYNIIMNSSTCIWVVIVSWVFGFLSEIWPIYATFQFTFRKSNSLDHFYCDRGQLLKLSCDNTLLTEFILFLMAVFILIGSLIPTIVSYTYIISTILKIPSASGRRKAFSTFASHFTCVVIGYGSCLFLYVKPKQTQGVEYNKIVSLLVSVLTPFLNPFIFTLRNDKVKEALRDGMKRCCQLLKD
The gist of the method: as §1

Assay [1] concerns T6, OR8U8.
T6 sequence (whole entry): T3 sequence (whole entry) with V109I, S112C
The gist of the method: as §1

Assay [2] deals with T7, OR8U8.
T7 sequence (whole entry): T3 sequence (whole entry) with H20R, V109I, R165C
Summed up: as §1
The source holds these as a separate data set.

The test system of a further assay is T8, OR8U9 T2A Q3H Q293R.
T8 sequence (whole entry): T4 sequence (whole entry) with T2A, Q3H, Q293R
The gist of the method: as §1

In a further assay the test system is T9, OR8U9.
T9 sequence (whole entry): T4 sequence (whole entry) with Q293R
The gist of the method: as §1

For another assay, the system named is T10, OR9A2 C304Y.
T10 sequence (whole entry): T5 sequence (whole entry) with C304Y
The gist of the method:
as §1

In the case of `CCC(S)C(C)CO` (stereo not drawn), the “odorant receptor agonist call” value in the assay with OR8U1 (Homo sapiens), with OR8U3 (Homo sapiens), with OR8U8 (Homo sapiens), in the assay with OR8U9 (Homo sapiens) and with OR9A2 (Homo sapiens) was “inactive” in each case.
Regarding `CC1=C(O)C(=O)OC1C` (stereo not drawn), the “odorant receptor agonist call” value in the assay with OR8U1 (Homo sapiens), in the assay with OR8U3 (Homo sapiens), in the assay with OR8U8 [1], in the assay on OR8U8 [2], in the assay with OR8U9 (Homo sapiens) and in the assay with OR8U9 T2A Q3H Q293R was “inactive” throughout. Moreover, the “odorant receptor agonist call” value in the assay on OR8U9, in the assay with OR9A2 (Homo sapiens) and in the assay on OR9A2 C304Y was “inactive” in each case.
In the case of `CCC1OC(=O)C(O)=C1C` (stereo not drawn), the “odorant receptor agonist call” value with OR8U1 (Homo sapiens), in the assay with OR8U3 (Homo sapiens), in the assay on OR8U8 [1], in the assay on OR8U8 [2], with OR8U9 (Homo sapiens) and in the assay on OR8U9 T2A Q3H Q293R was “inactive” in each case. Besides, the “odorant receptor agonist call” value with OR8U9, in the assay with OR9A2 (Homo sapiens) and in the assay with OR9A2 C304Y was “inactive” in each case.
On to `CC1=C(O)C(=O)C(C)O1` (stereo not drawn), for which the “odorant receptor agonist call” value with OR8U1 (Homo sapiens), with OR8U3 (Homo sapiens), with OR8U8 [1], in the assay with OR8U8 [2], with OR8U9 (Homo sapiens) and in the assay with OR8U9 T2A Q3H Q293R was “inactive” throughout. Besides, the “odorant receptor agonist call” value with OR8U9, with OR9A2 (Homo sapiens) and in the assay with OR9A2 C304Y was “inactive” throughout.
On to `CCCC(S)CCOC(C)=O` (stereo not drawn), for which the “odorant receptor agonist call” value with OR8U1 (Homo sapiens), with OR8U3 (Homo sapiens), in the assay on OR8U8 [1], with OR8U8 [2], with OR8U9 (Homo sapiens) and in the assay on OR8U9 T2A Q3H Q293R was “inactive” throughout. Besides, the “odorant receptor agonist call” value in the assay with OR8U9, in the assay with OR9A2 (Homo sapiens) and with OR9A2 C304Y was “inactive” each time.
In the case of `O=C1CCOc2ccccc21`, in the assay with OR8U3 (Homo sapiens), the “odorant receptor agonist call” value was “active”.
On to `CCCCCC(=O)C(C)C(C)=O` (stereo not drawn), for which the “odorant receptor agonist call” value with OR8U1 (Homo sapiens), in the assay with OR8U3 (Homo sapiens), with OR8U8 (Homo sapiens), in the assay with OR8U9 (Homo sapiens) and with OR9A2 (Homo sapiens) was “inactive” each time.
For `CC(CO)CS` (stereo not drawn), the “odorant receptor agonist call” value with OR8U1 (Homo sapiens), with OR8U3 (Homo sapiens), with OR8U8 (Homo sapiens), with OR8U9 (Homo sapiens) and with OR9A2 (Homo sapiens) was “inactive” in each case.
On to `CCCCCC(S)C(C)CO` (stereo not drawn), for which the “odorant receptor agonist call” value with OR8U1 (Homo sapiens), with OR8U3 (Homo sapiens), in the assay with OR8U8 (Homo sapiens), with OR8U9 (Homo sapiens) and in the assay with OR9A2 (Homo sapiens) was “inactive” each time.
In the case of `Cc1cnc(C)c(C)n1`, the “odorant receptor agonist call” value with OR8U1 (Homo sapiens), in the assay with OR8U3 (Homo sapiens), with OR8U8 [1], with OR8U8 [2], in the assay with OR8U9 (Homo sapiens) and in the assay with OR8U9 T2A Q3H Q293R was “inactive” each time. Besides, the “odorant receptor agonist call” value with OR8U9, in the assay with OR9A2 (Homo sapiens) and in the assay on OR9A2 C304Y was “inactive” each time.
As to `CCCCC(S)C(C)CO` (stereo not drawn), the “odorant receptor agonist call” value in the assay with OR8U1 (Homo sapiens), with OR8U3 (Homo sapiens), with OR8U8 (Homo sapiens), with OR8U9 (Homo sapiens) and with OR9A2 (Homo sapiens) was “inactive” throughout.
Regarding `O=c1ccc2ccccc2o1`, the “odorant receptor agonist call” value in the assay with OR8U3 (Homo sapiens) is “active”.
With `CC1=NC(C)C(C)S1` (stereo not drawn), the “odorant receptor agonist call” value with OR8U1 (Homo sapiens), with OR8U3 (Homo sapiens), in the assay with OR8U8 [1], in the assay with OR8U8 [2], in the assay with OR8U9 (Homo sapiens) and in the assay with OR8U9 T2A Q3H Q293R was “inactive” throughout. For the same molecule, the “odorant receptor agonist call” value in the assay with OR8U9, in the assay with OR9A2 (Homo sapiens) and with OR9A2 C304Y was “inactive” in each case.
For the molecule `CCCCCCC=CCCC=O`, the “odorant receptor agonist call” value in the assay with OR8U1 (Homo sapiens), in the assay with OR8U3 (Homo sapiens), with OR8U8 (Homo sapiens), with OR8U9 (Homo sapiens), in the assay with OR8U9 T2A Q3H Q293R and in the assay with OR8U9 was “inactive” throughout. In addition, the “odorant receptor agonist call” value with OR9A2 (Homo sapiens) and in the assay with OR9A2 C304Y was “inactive” in each case.
Consider `CCC1OC(C)=C(O)C1=O` (stereo not drawn), for which the “odorant receptor agonist call” value in the assay with OR8U1 (Homo sapiens), with OR8U3 (Homo sapiens), in the assay on OR8U8 [1], in the assay with OR8U8 [2], in the assay with OR8U9 (Homo sapiens) and in the assay on OR8U9 T2A Q3H Q293R was “inactive” each time. The “odorant receptor agonist call” value with OR8U9, in the assay with OR9A2 (Homo sapiens) and with OR9A2 C304Y was “inactive” in each case.
With `CC(=O)c1c(C)c([N+](=O)[O-])c(C(C)(C)C)c([N+](=O)[O-])c1C`, the “odorant receptor agonist call” value with OR8U1 (Homo sapiens), in the assay with OR8U3 (Homo sapiens), with OR8U8 (Homo sapiens), with OR8U9 (Homo sapiens) and with OR9A2 (Homo sapiens) was “inactive” in each case.
Regarding `CC1CCCCCCCCCCCCC(=O)C1` (stereo not drawn), the “odorant receptor agonist call” value in the assay with OR8U1 (Homo sapiens), with OR8U3 (Homo sapiens), with OR8U8 (Homo sapiens), in the assay with OR8U9 (Homo sapiens) and with OR9A2 (Homo sapiens) was “inactive” throughout.
